Measured values reported in ChEMBL document CHEMBL4673255, “Acylated 1H-1,2,4-Triazol-5-amines Targeting Human Coagulation Factor XIIa and Thrombin: Conventional and Microscale Synthesis, Anticoagulant Properties, and Mechanism of Action” (J Med Chem, 2020).

Legend:
Coagulation factor X = Coagulation factor X (Homo sapiens, UniProt P00742); assay: Inhibition of human coagulation factor Xa using Boc-Ile-Glu-Gly-Arg-AMC as fluorogenic substrate measured at 1 min interval for 1 hr by fluorometric assay
Sequence of Coagulation factor X (P00742 41-179 limits assumed): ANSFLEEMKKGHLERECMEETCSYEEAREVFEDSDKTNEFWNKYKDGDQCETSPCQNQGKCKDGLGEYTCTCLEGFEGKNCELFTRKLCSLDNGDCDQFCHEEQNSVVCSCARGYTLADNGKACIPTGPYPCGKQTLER
Sequence of Coagulation factor X (P00742 235-488 limits assumed): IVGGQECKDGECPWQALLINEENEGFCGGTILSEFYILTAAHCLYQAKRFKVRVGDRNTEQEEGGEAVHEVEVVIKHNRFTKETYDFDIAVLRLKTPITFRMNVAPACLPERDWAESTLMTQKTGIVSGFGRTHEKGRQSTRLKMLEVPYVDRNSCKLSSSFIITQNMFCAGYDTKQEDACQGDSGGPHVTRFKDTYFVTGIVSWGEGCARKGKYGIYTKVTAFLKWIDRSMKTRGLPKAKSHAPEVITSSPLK

Prothrombin [1] = biological target: T1, Prothrombin (Homo sapiens, UniProt P00734); assay: Inhibition of human coagulation factor alpha-thrombin using Boc-Val-Pro-Arg-AMC as fluorogenic substrate measured at 1 min interval for 1 hr by fluorometric assay
Blood [2] = assay: Anticoagulant activity in human blood assessed as increase in activated partial thromboplastin time at 300 uM incubated for 1 min by aPTT reagent based assay relative to control; type: functional
How it was run: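 Compounds were tested at 300 µM, and the increase was expressed relative to DMSO. The doubling concentration (EC2×) is the concentration prolonging aPTT twofold. At least triplicate, mean ± SD.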

[3] = Inhibition of porcine trypsin using Z-Gly-Gly-Arg-AMC as fluorogenic substrate measured at 1 min interval for 1 hr by fluorometric assay; design: species or system Sus scrofa
Blood [4] = assay: Effect on blood coagulation in human blood assessed as increase in prothrombin time at 300 uM incubated for 3 mins followed by CaCl2 addition by PT reagent based assay relative to control; type: ADME, tissue-based; settings: 0.05 h
How it was run: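 Clotting was started with PT reagent already containing CaCl2, prewarmed to 37 °C, and clotting time was recorded. Increase is given relative to DMSO; at least triplicate, mean ± SD.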

Coagulation factor XII = biological target: T2, Coagulation factor XII (Homo sapiens, UniProt P00748); assay: Inhibition of human coagulation factor XIIA using Boc-Gln-Gly-Arg-AMC as fluorogenic substrate measured at 1 min interval for 1 hr by fluorometric assay
T2 sequence (P00748 whole entry): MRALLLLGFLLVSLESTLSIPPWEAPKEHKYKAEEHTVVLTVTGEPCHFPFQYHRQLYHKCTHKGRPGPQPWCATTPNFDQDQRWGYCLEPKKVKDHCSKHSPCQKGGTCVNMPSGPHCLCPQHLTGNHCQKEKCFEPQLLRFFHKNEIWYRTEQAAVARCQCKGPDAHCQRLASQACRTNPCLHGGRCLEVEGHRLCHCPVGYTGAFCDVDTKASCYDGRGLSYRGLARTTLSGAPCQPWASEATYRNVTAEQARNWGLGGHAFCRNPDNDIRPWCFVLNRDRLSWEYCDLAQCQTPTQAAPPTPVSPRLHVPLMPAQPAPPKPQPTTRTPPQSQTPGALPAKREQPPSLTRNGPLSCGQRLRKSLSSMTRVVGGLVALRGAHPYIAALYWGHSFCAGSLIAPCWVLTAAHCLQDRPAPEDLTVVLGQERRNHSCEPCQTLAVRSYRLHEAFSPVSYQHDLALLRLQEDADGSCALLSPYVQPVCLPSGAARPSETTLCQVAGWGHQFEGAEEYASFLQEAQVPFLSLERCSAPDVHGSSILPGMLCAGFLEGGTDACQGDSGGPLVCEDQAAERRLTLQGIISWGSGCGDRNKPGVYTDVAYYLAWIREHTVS

[5] = biological target: T3, Coagulation factor XII (Homo sapiens) (UniProt P00748); assay: Inhibition of human coagulation factor XIIA in presence of Boc-Gln-Gly-Arg-AMC as fluorogenic substrate at 1 uM measured at 1 min interval for 1 hr by fluorometric assay relative to control
T3 sequence (whole entry): T2 sequence (P00748 whole entry)
How it was run: (§1)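 Screening of crude microscale amide-coupling products. Conversion was measured by 1H NMR and product content normalised to 76 µmol/L in DMSO, then tested at 1 µM and 100 nM in the fluorogenic FXIIa or thrombin assay. A 0-conversion reaction served as blank. Percent inhibition is from triplicates.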

[6] = biological target: Urokinase-type plasminogen activator (Homo sapiens, UniProt P00749); assay: Inhibition of human uPA using Tos-Gly-Pro-Arg-AMC as fluorogenic substrate measured at 1 min interval for 1 hr by fluorometric assay
Plasma [7] = assay: (§2) Anticoagulant activity in human platelet-rich plasma assessed as reduction in TF-induced thrombin generation by measuring half life of clotting time at 100 uM preincubated for 15 mins followed by TF addition by Z-Gly-Gly-Arg-AMC substrate based calibrated automated thrombography (Rvb= 3 +/- 0.5 min); type: functional, cell-free
How it was run: (§3)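 Tissue-factor-triggered homogeneous thrombin generation followed by fluorogenic substrate cleavage. Read-outs: clotting time (T1/2), peak amplitude (Amax, AU/L), time to peak (Tmax) and ETP (AU·min/L). DMSO and buffer served as controls. n = 3, mean ± SD.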

Coagulation factor XI = Coagulation factor XI (Homo sapiens, UniProt P03951); assay: Inhibition of human coagulation factor XIA using Mes-dArg-Pro-Arg-AMC as fluorogenic substrate measured at 1 min interval for 1 hr by fluorometric assay
Sequence of Coagulation factor XI (P03951 19-387 limits assumed): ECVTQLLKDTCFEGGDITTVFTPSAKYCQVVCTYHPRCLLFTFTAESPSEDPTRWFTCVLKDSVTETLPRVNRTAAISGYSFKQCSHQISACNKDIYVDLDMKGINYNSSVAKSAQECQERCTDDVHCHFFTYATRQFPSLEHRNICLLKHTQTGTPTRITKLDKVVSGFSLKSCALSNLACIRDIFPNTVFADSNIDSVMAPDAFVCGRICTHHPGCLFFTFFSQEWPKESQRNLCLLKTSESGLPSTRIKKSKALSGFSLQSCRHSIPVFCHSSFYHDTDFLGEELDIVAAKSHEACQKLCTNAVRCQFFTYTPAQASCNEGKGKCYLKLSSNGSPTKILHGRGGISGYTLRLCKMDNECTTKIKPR
Sequence of Coagulation factor XI (P03951 388-625 limits assumed): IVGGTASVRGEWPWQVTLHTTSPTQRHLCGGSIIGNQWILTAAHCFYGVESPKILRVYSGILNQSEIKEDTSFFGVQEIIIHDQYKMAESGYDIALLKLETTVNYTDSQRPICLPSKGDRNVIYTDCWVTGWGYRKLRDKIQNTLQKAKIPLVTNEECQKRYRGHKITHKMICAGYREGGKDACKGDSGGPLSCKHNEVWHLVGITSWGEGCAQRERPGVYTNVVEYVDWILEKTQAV

Plasma [8] = assay: as §2, with “Tmax” for “half life”, “(reference value: 8.1” for “(Rvb= 3”, “0.6” for “0.5”; type: functional, cell-free; how it was run: as §3
Plasma [9] = assay: as §2, with “amplitude” for “half life”, “thrombin peak” for “clotting time”, “(reference value: 63” for “(Rvb= 3”, “3.7 AU/L)” for “0.5 min)”; type: functional; settings: 0.25 h; how it was run: as §3
Plasminogen = Plasminogen (Homo sapiens, UniProt P00747); assay: Inhibition of human plasmin using Mes-dArg-Phe-Arg-AMC as fluorogenic substrate measured at 1 min interval for 1 hr by fluorometric assay
Sequence of Plasminogen (P00747 97-580 limits assumed): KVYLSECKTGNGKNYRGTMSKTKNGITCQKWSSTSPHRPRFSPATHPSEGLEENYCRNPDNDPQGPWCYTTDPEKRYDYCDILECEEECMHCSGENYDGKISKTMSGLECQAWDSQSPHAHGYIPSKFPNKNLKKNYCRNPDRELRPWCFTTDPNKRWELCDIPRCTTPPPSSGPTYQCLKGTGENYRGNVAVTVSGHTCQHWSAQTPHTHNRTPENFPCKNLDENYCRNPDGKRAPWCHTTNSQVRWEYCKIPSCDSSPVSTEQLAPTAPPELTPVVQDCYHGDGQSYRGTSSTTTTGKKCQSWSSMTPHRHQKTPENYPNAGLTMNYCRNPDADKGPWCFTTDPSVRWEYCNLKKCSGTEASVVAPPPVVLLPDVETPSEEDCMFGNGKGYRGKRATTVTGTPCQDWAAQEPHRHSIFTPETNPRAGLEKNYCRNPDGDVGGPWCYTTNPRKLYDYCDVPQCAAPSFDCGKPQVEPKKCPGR
Sequence of Plasminogen (P00747 581-810 limits assumed): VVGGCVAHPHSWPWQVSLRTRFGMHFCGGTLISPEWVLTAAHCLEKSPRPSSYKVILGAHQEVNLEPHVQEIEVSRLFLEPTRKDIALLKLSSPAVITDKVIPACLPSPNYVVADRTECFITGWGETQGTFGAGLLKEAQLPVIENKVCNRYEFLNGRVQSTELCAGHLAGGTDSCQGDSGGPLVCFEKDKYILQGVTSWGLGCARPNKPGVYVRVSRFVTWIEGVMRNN

Plasma kallikrein = Plasma kallikrein (Homo sapiens, UniProt P03952); assay: Inhibition of human kallikrein using Mes-dArg-Pro-Arg-AMC as fluorogenic substrate measured at 1 min interval for 1 hr by fluorometric assay
Sequence of Plasma kallikrein (P03952 20-390 limits assumed): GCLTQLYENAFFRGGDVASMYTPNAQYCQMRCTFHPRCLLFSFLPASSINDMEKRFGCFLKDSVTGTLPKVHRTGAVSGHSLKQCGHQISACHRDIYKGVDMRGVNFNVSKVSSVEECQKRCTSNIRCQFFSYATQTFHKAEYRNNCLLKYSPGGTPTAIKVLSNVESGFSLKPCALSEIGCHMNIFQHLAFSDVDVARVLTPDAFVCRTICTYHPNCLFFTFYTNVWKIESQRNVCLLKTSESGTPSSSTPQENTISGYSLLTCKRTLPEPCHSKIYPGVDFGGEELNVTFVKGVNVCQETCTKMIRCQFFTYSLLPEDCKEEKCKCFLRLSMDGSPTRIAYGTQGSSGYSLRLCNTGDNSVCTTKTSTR
Sequence of Plasma kallikrein (P03952 391-638 limits assumed): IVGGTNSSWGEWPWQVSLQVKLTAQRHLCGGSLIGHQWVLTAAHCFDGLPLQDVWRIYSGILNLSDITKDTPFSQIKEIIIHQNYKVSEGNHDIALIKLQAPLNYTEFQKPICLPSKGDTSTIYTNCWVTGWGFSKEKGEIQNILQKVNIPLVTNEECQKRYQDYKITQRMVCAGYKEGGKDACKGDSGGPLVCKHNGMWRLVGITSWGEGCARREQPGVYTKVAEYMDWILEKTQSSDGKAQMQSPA

Plasma [10] = assay: as §2, with “endogenous thrombin potential” for “half life of clotting time”, “(reference value: 1203” for “(Rvb= 3”, “44 AU.min/L)” for “0.5 min)”; type: functional; settings: 0.25 h; how it was run: as §3
Prothrombin [11] = biological target: T1, Prothrombin; assay: Inhibition of human coagulation factor thrombin using Boc-Val-Pro-Arg-AMC as fluorogenic substrate at 100 nM measured at 1 min interval for 1 hr by fluorometric assay relative to control; how it was run: as §1
[12] = biological target: T3, Coagulation factor XII (Homo sapiens); assay: Inhibition of human coagulation factor XIIA using Boc-Gln-Gly-Arg-AMC as fluorogenic substrate at 100 nM measured at 1 min interval for 1 hr by fluorometric assay relative to control; how it was run: as §1
[13] = biological target: T3, Coagulation factor XII (Homo sapiens); assay: Binding affinity to human plasma coagulation factor XIIA assessed as compound-adduct formation by measuring change in molecular mass at molar ratio of 1:20 measured after 4 mins by SEC/ESI-TOF mass spectra analysis; type: cell-free
How it was run: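 β-FXIIa incubated with inhibitor at a 1:20 molar ratio, then size-exclusion chromatography coupled to ESI-MS to measure the mass of enzyme–inhibitor complexes. Further runs checked complex stability to probe reversibility.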

Homo sapiens = species on record: Homo sapiens; assay: Selectivity index, ratio of IC50 for inhibition of human coagulation factor alpha-thrombin using Boc-Val-Pro-Arg-AMC as fluorogenic substrate to IC50 for inhibition of human coagulation factor XIIA using Boc-Gln-Gly-Arg-AMC as fluorogenic substrate incubated for 1 hr by fluorometric assay

| SMILES | IC50 (Coagulation factor X) | IC50 (Prothrombin [1]) | IC50 [3] | Activity (Blood [4]) | IC50 (Coagulation factor XII) | inhibition [5] | Activity (Blood [2]) | also measured |
| --- | --- | --- | --- | --- | --- | --- | --- | --- |
| Cc1ccc(S(=O)(=O)n2nc(-c3ccncc3)nc2N)cc1 | > 5 µM | > 5 µM | > 5 µM | 2% | > 1 µM | – | 5% | – |
| Nc1nc(-c2ccccn2)nn1C(=O)c1ccc(C(F)(F)F)cc1 | > 5 µM | 4.57 µM | > 5 µM | 8% | 3.21 µM | 14% | 40% | – |
| CCOc1ccc(Nc2nc(N)n(C(=O)c3ccccc3)n2)cc1 | > 5 µM | > 5 µM | > 5 µM | – | > 1 µM | – | – | – |
| [H]/N=C(/N)c1ccc(NCc2nc3cc(C(=O)N(CCC(=O)O)c4ccccn4)ccc3n2C)cc1 [DABIGATRAN] | – | – | – | 539% | > 33 µM | – | – | – |
| Nc1n[nH]c(-c2ccncc2)n1 | > 5 µM | > 5 µM | > 5 µM | 1% | > 5 µM | – | 5% | – |
| Nc1nc(-c2ccccn2)nn1C(=O)c1ccccc1[N+](=O)[O-] | > 5 µM | > 5 µM | – | – | 1.56 µM | 43% | – | – |
| Nc1nc(-c2ccccn2)nn1C(=O)C1CCCCC1 | > 5 µM | > 5 µM | > 5 µM | – | > 1 µM | 11% | – | – |
| Nc1nc(-c2ccccn2)nn1C(=O)CNC(=O)c1ccccc1 | > 5 µM | > 132 µM | > 5 µM | 3% | 13.2 µM | 20% | -2% | – |
| Nc1n[nH]c(-c2ccccn2)n1 | > 5 µM | > 5 µM | > 5 µM | – | > 5 µM | – | – | – |
| Nc1n[nH]c(-c2ccccc2)n1 | > 5 µM | > 5 µM | > 5 µM | – | > 5 µM | – | – | – |
| Nc1nc(-c2ccccn2)nn1C(=O)C1CCOCC1 | > 5 µM | > 5 µM | > 5 µM | – | 12.1 µM | 1% | – | – |
| Nc1nc(-c2ccccn2)nn1C(=O)c1ccc([N+](=O)[O-])cc1 | > 5 µM | > 5 µM | – | 3% | 5.93 µM | 29% | 35% | – |
| Nc1nc(-c2ccccn2)nn1C(=O)c1ccco1 | > 5 µM | 1.77 µM | > 5 µM | – | 0.968 µM | 54% | – | – |
| Nc1nc(Nc2cccnc2)nn1C(=O)c1ccccc1 | > 5 µM | > 8 µM | > 5 µM | 2% | > 5 µM | – | 1% | – |
| Nc1nc(-c2ccccn2)nn1C(=O)/C=C/c1ccccc1 | > 5 µM | 1.56 µM | > 5 µM | – | 9.82 µM | 21% | – | – |
| Nc1nc(-c2ccncc2)nn1C(=O)C1CCCCC1 | > 5 µM | > 5 µM | > 5 µM | 7% | > 1 µM | – | 10% | – |
| Nc1nc(-c2ccccc2)nn1C(=O)c1ccccc1 | > 5 µM | 1.24 µM | > 5 µM | 5% | 0.539 µM | – | 29% | – |
| Nc1nc(-c2ccccn2)nn1C(=O)c1ccc(Br)cc1 | > 5 µM | 0.239 µM | > 5 µM | 16% | 0.793 µM | 58% | 119% | – |
| Nc1nc(-c2ccccn2)nn1C(=O)c1cccnc1 | > 5 µM | 0.494 µM | > 5 µM | – | 1.61 µM | 43% | – | – |

Now those with a lower IC50 (Coagulation factor XII), led by results:

| IC50 (Coagulation factor X) | IC50 (Prothrombin [1]) | IC50 [3] | Activity (Blood [4]) | IC50 (Coagulation factor XII) | inhibition [5] | SMILES | Activity (Blood [2]) | also measured |
| --- | --- | --- | --- | --- | --- | --- | --- | --- |
| > 5 µM | 0.481 µM | > 5 µM | 8% | 0.306 µM | 79% | Nc1nc(-c2ccccn2)nn1C(=O)c1ccc(F)cc1 | 78% | – |
| > 5 µM | 0.329 µM | > 5 µM | 14% | 0.291 µM | 80% | COc1ccc(C(=O)n2nc(-c3ccccn3)nc2N)cc1 | 108% | – |
| > 5 µM | 0.509 µM | > 5 µM | – | 0.21 µM | 87% | Nc1nc(-c2ccccn2)nn1C(=O)Cc1ccccc1 | – | – |
| > 5 µM | 0.308 µM | > 5 µM | 6% | 0.162 µM | 85% | CCc1ccc(C(=O)n2nc(-c3ccccn3)nc2N)cc1 | 114% | – |
| > 5 µM | 3.39 µM | > 5 µM | – | 0.142 µM | 89% | Nc1nc(-c2ccccn2)nn1C(=O)c1ccc(NC(=O)C(F)(F)F)cc1 | – | Ratio IC50 (Homo sapiens): 24 |
| > 5 µM | 0.421 µM | > 5 µM | 7% | 0.134 µM | 96% | Nc1nc(-c2ccccn2)nn1C(=O)[C@H]1CCCc2ccccc21 | 67% | inhibition (Prothrombin [11]): 6%; inhibition [12]: 70%; Activity [13]: 158 Da |
| > 5 µM | 0.962 µM | > 5 µM | 2% | 0.106 µM | – | Nc1nc(-c2ccncc2)nn1C(=O)c1ccccc1 | 80% | – |
| > 5 µM | 0.086 µM | > 5 µM | 12% | 0.093 µM | 83% | Cc1cccc(C(=O)n2nc(-c3ccccn3)nc2N)c1 | 124% | – |
| > 5 µM | 0.057 µM | > 5 µM | 48% | 0.091 µM | 92% | Cc1ccc(C(=O)n2nc(-c3ccccn3)nc2N)cc1C | 227% | IC50 [6]: 2.94 µM; T1/2 (Plasma [7]): 3.8 min; IC50 (Coagulation factor XI): > 5 µM; Tmax (Plasma [8]): 8.8 min; Activity (Plasma [9]): 16.9 AU/L; IC50 (Plasminogen): 25.8 µM; IC50 (Plasma kallikrein): > 5 µM; Activity (Plasma [10]): 370 AU.min/L |
